T cruzi growth-1 = T. cruzi intracellular proliferation inhibitors, primary screen, cell-based, beta-gal Tulahuen parasites, NIH3T3 host, luminescence | T. cruzi beta-gal in NIH3T3, GalScreen luminescence, 90 h | inhibition, % at 8.34 µM | 5.9% of 77,000 active | AID 624255, 2012;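 active means mean inhibition above about 93%, with at least 55% of replicates each passing it, limit read from the data, passing the limit was not always enough; inconclusive means only one of those two conditions holds; inactive means neither condition holds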
KDM4C inh = inhibitors of GASC-1 (KDM4C) histone demethylase, primary screen, biochemical, single concentration HTS | 0.15% of 96,000 active | AID 720574, 2013 | GST-KDM4C 2-372, H3K9me3 peptide, LANCE TR-FRET | inhibition, % at 12.5 µM;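 active means mean replicate inhibition above about 25%, with at least 55% of replicates also reaching it, limit read from the data, passing the limit was not always enough; inconclusive means only one of those two conditions met; inactive means neither condition met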
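Material: GST-tagged GASC-1 (JMJD2C) catalytic fragment, aa 2-372 / Quantity: enzyme final amount 10 nM / Medium: HEPES buffer, pH 7.5, plus ascorbate / Doses: one test concentration per compound / Incubation: 30 min reaction, 60 min detection, RT / Measured by: LANCE TR-FRET / Read-out: inhibition from TR-FRET ratio decrease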
IDH1 R132H inh = inhibitors of IDH1 R132H reductase, primary screen, biochemical, plate reader, single point; Isocitrate dehydrogenase [NADP] cytoplasmic (Homo sapiens), O75874; diaphorase/resazurin fluorescence, 60 min; inhibition, % at 10 µM; 0.18% of 70,000 active; in the data active means inhibition above about 34%; inconclusive means no clear call, values can overlap the other calls; inactive means below about 11%
Target sequence (O75874 whole entry R132H): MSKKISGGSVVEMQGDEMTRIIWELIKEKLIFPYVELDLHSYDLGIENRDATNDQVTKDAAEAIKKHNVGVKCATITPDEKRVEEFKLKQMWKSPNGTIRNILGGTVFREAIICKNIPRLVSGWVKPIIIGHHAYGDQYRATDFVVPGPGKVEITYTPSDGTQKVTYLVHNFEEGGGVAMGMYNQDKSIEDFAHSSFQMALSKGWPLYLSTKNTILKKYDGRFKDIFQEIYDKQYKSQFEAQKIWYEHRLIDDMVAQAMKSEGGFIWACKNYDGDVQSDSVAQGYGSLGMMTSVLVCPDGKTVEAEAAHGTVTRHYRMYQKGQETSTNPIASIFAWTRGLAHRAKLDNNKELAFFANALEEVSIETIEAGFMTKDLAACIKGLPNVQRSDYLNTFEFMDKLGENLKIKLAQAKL
T cruzi growth-2 = T. cruzi intracellular proliferation inhibitors, confirmation, cell-based, NIH3T3 host, beta-gal parasite, luminescence, cherry-pick. shares compounds with T cruzi growth-1. T. cruzi beta-gal in NIH3T3, GalScreen luminescence, 90 h. inhibition, % at 8.35 µM. 72% of 5,600 active. AID 651739, 2012;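 active means mean replicate inhibition above about 95% and at least 55% of replicates individually reaching it, limit read from the data; inconclusive means only one of the two criteria is met; inactive means neither criterion is met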
T cruzi growth-3 = inhibitors of intracellular T. cruzi replication, confirmation, NIH3T3 host cells, beta-gal parasites, cherry-pick, set 2 | shares compounds with T cruzi growth-1 | 21% of 5,600 active | inhibition, % at 2.09 µM | T. cruzi beta-gal in NIH3T3, GalScreen luminescence, 90 h;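 active means mean inhibition above about 95%, with at least 55% of replicates also reaching it, limit read from the data; inconclusive means meets just one of the two conditions; inactive means meets neither condition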
3T3 cytotox = cytotoxicity in mouse NIH/3T3 fibroblasts, confirmation, cytotoxicity control for T. cruzi proliferation inhibitor project, cell-based, cherry-pick, single point. NIH/3T3 viability, CellTiter-Glo ATP luminescence, 90 h. shares compounds with T cruzi growth-1. cytotoxicity (signal decrease), % at 8.35 µM. 14% of 5,600 active;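 active means mean signal decrease across replicates above about 35% based on untreated-well scatter, with enough replicates individually passing, limit read from the data; inconclusive means no rule stated though some were filed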
NIH3T3 tox 2 = NIH/3T3 fibroblast cytotoxicity, confirmation, cytotoxicity control, cell-based, cherry-pick, single point, set 2. shares compounds with T cruzi growth-1. NIH/3T3 viability, CellTiter-Glo ATP luminescence, 90 h. inhibition, % at 24.9 µM. 56% of 5,600 active. AID 651744, 2012;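 active means mean loss of cell viability signal at or above a set limit, and enough replicates individually reaching it; inconclusive means meets only the mean limit or only the replicate share; inactive means meets neither condition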
Numbers stand for hits; – = inactive; ? = inconclusive; · = not tested or not shown. The full list was thinned out, with hits kept by preference.

SMILES	T cruzi growth-1	KDM4C inh	IDH1 R132H inh	T cruzi growth-2	T cruzi growth-3	3T3 cytotox	NIH3T3 tox 2
C/C=C/c1ccc2c(c1)O[C@H](CN(C)Cc1cccnc1)[C@@H](C)CN([C@@H](C)CO)S2(=O)=O	114.4	–	–	102.8	105.2	–	54.1
CC(C)(C)c1ccc(C(=O)N2CCN(c3ccc([N+](=O)[O-])c(NCc4cccnc4)c3)CC2)cc1	·	·	–	·	·	·	·
O=C(Nc1ccccc1C(=O)OCc1cccc([N+](=O)[O-])c1)c1ccccc1	·	·	–	·	·	·	·
CCn1c(SCC(=O)Nc2ccc(I)cc2C)nnc1-c1ccccc1	·	·	–	·	·	·	·
C[C@H](CO)N1C[C@H](C)[C@H](CN(C)C(=O)c2ccccc2)Oc2cc(-c3cccc(C#N)c3)ccc2S1(=O)=O	–	–	–	·	·	·	·
C[C@H](CO)N1C[C@H](C)[C@H](CN(C)Cc2cccnc2)Oc2cc(/C=C/c3ccccc3)ccc2S1(=O)=O	106.7	–	–	100.4	96.7	?	31.3
O=C(Cc1ccccc1)N[C@@H]1C=C[C@@H](CC(=O)N2CCOCC2)O[C@H]1CO	–	–	–	·	·	·	·
CCn1c(SCC(=O)Nc2c(Cl)cc(Cl)cc2Cl)nnc1-c1ccc(OC)cc1	·	·	–	·	·	·	·
Cc1noc(C)c1S(=O)(=O)N(C)C[C@@H]1OCCCC[C@H](C)Oc2ccc(NS(=O)(=O)c3ccc(F)cc3)cc2C(=O)N([C@@H](C)CO)C[C@H]1C	–	–	·	·	·	·	·
COc1ccc(NC(=O)Nc2ccc3c(c2)C(=O)N([C@@H](C)CO)C[C@H](C)[C@H](CN(C)C(=O)Nc2ccc4c(c2)OCO4)OCCCC[C@H](C)O3)cc1	?	–	·	108.4	–	–	–
O=S(=O)(N[C@@H]1CC[C@@H](CCn2cc(-c3cccc(F)c3)nn2)O[C@H]1CO)c1ccc(Cl)cc1	–	–	–	·	·	·	·
C[C@H](CO)N1C[C@H](C)[C@@H](CN(C)C(=O)C2CCOCC2)Oc2cc(C3=CCCC3)ccc2S1(=O)=O	?	–	·	–	–	–	29
C[C@@H]1CN([C@@H](C)CO)C(=O)Cc2cc(NC(=O)CCN3CCOCC3)ccc2O[C@H]1CN(C)C(=O)Nc1ccccc1	–	–	–	·	·	·	·
C[C@@H]1CN([C@@H](C)CO)C(=O)c2cccc(NS(=O)(=O)c3cn(C)cn3)c2O[C@@H]1CN(C)CC1CCCCC1	–	–	·	·	·	·	·
Cc1cccc(NC(=O)CN(c2ccc(Br)c(C)c2)S(C)(=O)=O)c1	·	·	–	·	·	·	·
C[C@@H]1CN([C@@H](C)CO)C(=O)c2cccc(NC(=O)Nc3ccc4c(c3)OCO4)c2O[C@@H]1CN(C)CC1CC1	·	–	–	·	·	·	·
N#CCc1ccc(NC(=O)CN2C(=O)c3ccccc3S2(=O)=O)cc1	·	·	–	·	·	·	·
COC(=O)C1=CC(C(=O)c2ccccc2)=NN(c2ccccc2)C1C(=O)OC (centres undefined)	·	·	–	·	·	·	·
Cc1nc(-c2ccccc2)sc1C(=O)C1C(=O)C(=O)N(CCN(C)C)C1c1ccccc1 (centres undefined)	·	·	–	·	·	·	·
CC(C)CC#Cc1ccc2c(c1)O[C@@H](CN(C)C(=O)c1cccc(F)c1)[C@H](C)CN([C@H](C)CO)S2(=O)=O	110	–	–	105	–	–	105
COc1ccc(-c2ccc([C@H]3[C@@H](C#N)N(C(=O)C4CC4)[C@H]3CO)cc2)cc1	105	–	·	–	–	–	–
C[C@H]1CCCCO[C@H](CN(C)Cc2ccncc2)[C@@H](C)CN([C@@H](C)CO)C(=O)c2cc(NC(=O)Nc3ccc(C(F)(F)F)cc3)ccc2O1	99	–	·	100	–	–	83
O=C(CSc1ncn(-c2ccccc2)n1)Nc1ccc(F)c(Cl)c1	·	·	–	·	·	·	·
O=C(COc1ccccc1Cl)Nc1ccc([N+](=O)[O-])cc1O	·	·	–	·	·	·	·

Compound activity: PubChem BioAssay, Broad Institute
